According to ChEMBL document CHEMBL1148650, “Synthesis and pharmacological evaluation of novel nitrobenzenic thromboxane modulators as antiplatelet agents acting on both the alpha and beta isoforms of the human thromboxane receptor” (J Med Chem, 2006):

Assays:
[1] = biological target: T1, Thromboxane A2 receptor (Homo sapiens) (UniProt P21731); test: Displacement of [3H]SQ-29548 from TPbeta receptor (long isoform) expressed in COS7 cells at 1 nM; conditions: COS-7
T1 sequence (whole entry): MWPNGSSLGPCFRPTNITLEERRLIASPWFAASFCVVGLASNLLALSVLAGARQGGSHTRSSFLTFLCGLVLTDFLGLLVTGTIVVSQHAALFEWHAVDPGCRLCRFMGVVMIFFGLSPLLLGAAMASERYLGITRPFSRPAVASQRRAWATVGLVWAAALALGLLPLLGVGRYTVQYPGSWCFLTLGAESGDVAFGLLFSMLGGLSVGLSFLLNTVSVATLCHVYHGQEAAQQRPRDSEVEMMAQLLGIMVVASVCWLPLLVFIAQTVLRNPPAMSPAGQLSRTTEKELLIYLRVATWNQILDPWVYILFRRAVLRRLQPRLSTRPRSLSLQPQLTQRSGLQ

[2] = biological target: T1, Thromboxane A2 receptor (Homo sapiens); test: Displacement of [3H]SQ29,548 from TPalpha receptor (short isoform) expressed in COS7 cells at 1 nM; conditions: COS-7
Thromboxane A2 receptor [3] = biological target: T2, Thromboxane A2 receptor (Homo sapiens, UniProt P21731); test: Activity at TPalpha (short isoform) receptor expressed in HEK293 cells assessed as ability to antagonize U46619-mediated calcium ion mobilization; type: functional, cell-based
T2 sequence (P21731 whole entry): T1 sequence (whole entry)
How it was run: (§1)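 HEK293 cells stably overexpressing human TPα or TPβ. Cells were loaded 1 h with Fluo-4/AM (5 µg/mL) and washed in Krebs-HEPES pH 7.4 (150 000 cells/well). Compound (10^-5 to 10^-8 M final) was added 10 min before 1 µM U46619. Fluo-4 signal was calibrated by Triton X-100 and then EGTA (Kd 385 nM) for [Ca2+]i. IC50 is the concentration halving the [Ca2+]i rise.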

Thromboxane A2 receptor [4] = biological target: T2, Thromboxane A2 receptor; test: Displacement of [3H]SQ29,548 from TPalpha receptor (short isoform) expressed in COS7 cells
[5] = biological target: T1, Thromboxane A2 receptor (Homo sapiens); test: Selectivity index, IC50 for TPalpha/IC50 for TPbeta in HEK293 cells; type: functional, cell-based
How it was run: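 Ratio of IC50 TPα to IC50 TPβ, both from the calcium assay in stably transfected HEK293 cells. Fluo-4-loaded cells were preincubated 10 min with compound (10^-5 to 10^-8 M), then stimulated with 1 µM U46619. IC50 is the concentration inhibiting 50% of the [Ca2+]i rise.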

Thromboxane A2 receptor [6] = biological target: T2, Thromboxane A2 receptor; test: Activity at TPbeta (long isoform) receptor expressed in HEK293 cells assessed as ability to antagonize U46619-mediated calcium ion mobilization; type: functional, cell-based
How it was run: as §1

[7] = biological target: T1, Thromboxane A2 receptor (Homo sapiens); test: Selectivity index, IC50 for TPalpha/IC50 for TPbeta in COS7 cells; type: cell-based; conditions: COS-7
How it was run: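 Binding used 5 × 10^5 cells in 25 mM HEPES/125 mM NaCl/10 µM indomethacin, pH 7.4, with 10 nM [3H]SQ29,548 and compound at 10^-6 to 10^-11 M, in triplicate, for 30 min at 37 °C. Nonspecific binding: 10 µM unlabeled SQ29,548. Bound ligand was counted after filtration. Index = IC50 TPα/IC50 TPβ.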

Thromboxane A2 receptor [8] = biological target: T2, Thromboxane A2 receptor; test: Displacement of [3H]SQ-29548 from TPbeta receptor (long isoform) expressed in COS7 cells
[9] = biological target: T1, Thromboxane A2 receptor (Homo sapiens); test: Displacement of [3H]SQ-29548 from TPbeta receptor (long isoform) expressed in COS7 cells at 1 uM; type: cell-based; conditions: COS-7
[10] = biological target: T1, Thromboxane A2 receptor (Homo sapiens); test: Displacement of [3H]SQ29,548 from TPalpha receptor (short isoform) expressed in COS7 cells at 1 uM; type: cell-based; conditions: COS-7

Activity [1] | Activity [2] | IC50 (Thromboxane A2 receptor [3]) | IC50 (Thromboxane A2 receptor [4]) | Ratio IC50 [5] | IC50 (Thromboxane A2 receptor [6]) | Ratio IC50 [7] | IC50 (Thromboxane A2 receptor [8]) | Activity [9] | Activity [10] | SMILES
27.5% | 27.9% |  |  |  |  |  |  |  |  | CCCCCNC(=O)NS(=O)(=O)c1cc([N+](=O)[O-])ccc1Nc1c(C)cc(C)cc1C
54% | 36.5% | 80.7 nM | 1.52 nM | 1.71 | 47.1 nM | 1.03 | 1.48 nM |  |  | CCCCCNC(=O)NS(=O)(=O)c1cc([N+](=O)[O-])ccc1Nc1c(C)cccc1C
43% | 38.5% |  |  |  |  |  |  |  |  | CCCCCNC(=O)NS(=O)(=O)c1cc([N+](=O)[O-])ccc1Sc1ccc(C)cc1
46.1% | 55.2% | 526 nM | 0.72 nM | 9 | 58.5 nM | 0.45 | 1.58 nM |  |  | CCCCCCNC(=O)NS(=O)(=O)c1cc([N+](=O)[O-])ccc1Oc1ccc(C)cc1
24.1% | 17.1% |  |  |  |  |  |  |  |  | CCCCCCCCNC(=O)NS(=O)(=O)c1cc([N+](=O)[O-])ccc1NC1CCCCC1
39% | 44.6% |  |  |  |  |  |  |  |  | CCCCCNC(=O)NS(=O)(=O)c1cc([N+](=O)[O-])ccc1Nc1cccc(C)c1C
32.7% | 33.4% |  |  |  |  |  |  |  |  | CCCCCNC(=O)NS(=O)(=O)c1cc([N+](=O)[O-])ccc1Sc1ccccc1C
48.7% | 40.1% |  |  |  |  |  |  |  |  | CCCCCNC(=O)NS(=O)(=O)c1cc([N+](=O)[O-])ccc1Nc1ccc(C)c(C)c1
37.7% | 47% | 294 nM | 0.77 nM | 5.32 | 55.2 nM | 0.44 | 1.74 nM |  |  | Cc1ccc(Sc2ccc([N+](=O)[O-])cc2S(=O)(=O)NC(=O)NC(C)(C)C)cc1
25% | 28.5% |  |  |  |  |  |  |  |  | Cc1cc(Nc2ccc([N+](=O)[O-])cc2S(=O)(=O)NC(=O)NC(C)(C)C)ccc1Br
54.2% | 46.2% | 64.8 nM | 0.46 nM | 1.68 | 38.5 nM | 0.68 | 0.68 nM |  |  | Cc1ccc(Nc2ccc([N+](=O)[O-])cc2S(=O)(=O)NC(=O)N2CCCCC2)cc1
46.3% | 46.4% | 56.9 nM | 0.78 nM | 1.85 | 30.8 nM | 1.4 | 0.56 nM |  |  | Cc1cccc(C)c1Nc1ccc([N+](=O)[O-])cc1S(=O)(=O)NC(=O)NC(C)(C)C
34.2% | 39.6% | 50 nM | 2.65 nM | 3.69 | 13.6 nM | 0.75 | 3.53 nM |  |  | CCCCCNC(=O)NS(=O)(=O)c1cc([N+](=O)[O-])ccc1Nc1ccc(C)cc1
53.4% | 48% |  |  |  |  |  |  |  |  | CCCCC/N=C(\NC#N)NS(=O)(=O)c1cc([N+](=O)[O-])ccc1Nc1cc(C)cc(C)c1
36.4% | 29.5% | 92.9 nM | 2.5 nM | 1.67 | 55.5 nM | 0.93 | 2.68 nM |  |  | CCCCCCCNC(=O)NS(=O)(=O)c1cc([N+](=O)[O-])ccc1NC1CCCCC1
36.8% | 35.2% |  |  |  |  |  |  |  |  | CCCCCNC(=O)NS(=O)(=O)c1cc([N+](=O)[O-])ccc1Oc1ccccc1C
22.8% | 20.1% |  |  |  |  |  |  |  |  | CCCCCNC(=O)NS(=O)(=O)c1cc([N+](=O)[O-])ccc1Oc1cccc(C)c1
33.1% | 28.6% |  |  |  |  |  |  |  |  | CCCCCNC(=O)NS(=O)(=O)c1cc([N+](=O)[O-])ccc1Nc1cc(C)ccc1C
49.7% | 49.7% | 538 nM | 1.08 nM | 7.03 | 76.5 nM | 1.55 | 0.7 nM |  |  | CCCCCNC(=O)NS(=O)(=O)c1cc([N+](=O)[O-])ccc1Nc1cc(C)cc(C)c1

Activity [1] | Activity [2] | IC50 (Thromboxane A2 receptor [3]) | IC50 (Thromboxane A2 receptor [4]) | Ratio IC50 [5] | IC50 (Thromboxane A2 receptor [6]) | Ratio IC50 [7] | IC50 (Thromboxane A2 receptor [8]) | Activity [9] | Activity [10] | SMILES
51.9% | 49.8% | 601 nM | 1.52 nM | 8.56 | 70.2 nM | 1.93 | 0.79 nM |  |  | Cc1ccc(Oc2ccc([N+](=O)[O-])cc2S(=O)(=O)NC(=O)NC2CCCCC2)cc1
39.9% | 42.3% |  |  |  |  |  |  |  |  | CCCCCNC(=O)NS(=O)(=O)c1cc([N+](=O)[O-])ccc1Nc1ccc(C)cc1C
48.5% | 35.5% | 139 nM | 2.63 nM | 2.52 | 55.4 nM | 4.02 | 0.65 nM |  |  | CCCCCNC(=O)NS(=O)(=O)c1cc([N+](=O)[O-])ccc1Oc1ccc(C)cc1
27.2% | 25.5% |  |  |  |  |  |  |  |  | CCCCC/N=C(\NC#N)NS(=O)(=O)c1cc([N+](=O)[O-])ccc1Nc1ccc(C)cc1
56% | 55.7% | 558 nM | 0.74 nM | 10.6 | 52.9 nM | 1.05 | 0.7 nM |  |  | CCCCNC(=O)NS(=O)(=O)c1cc([N+](=O)[O-])ccc1Oc1ccc(C)cc1
31.7% | 32.5% |  |  |  |  |  |  |  |  | CC(C)(C)NC(=O)NS(=O)(=O)c1cc([N+](=O)[O-])ccc1Sc1ccc(Cl)cc1
29% | 31.1% |  |  |  |  |  |  |  |  | Cc1ccc(Nc2ccc([N+](=O)[O-])cc2S(=O)(=O)NC(=O)NC2CCCCC2)cc1
21.3% | 24.7% |  |  |  |  |  |  |  |  | CCCCCNC(=O)NS(=O)(=O)c1cc([N+](=O)[O-])ccc1Sc1ccc(Cl)cc1
49.9% | 32.1% | 126 nM | 1.82 nM | 2.92 | 43.2 nM | 3.11 | 0.58 nM |  |  | CCCCCNC(=O)NS(=O)(=O)c1cc([N+](=O)[O-])ccc1Nc1ccc(Br)c(C)c1
52.7% | 48.9% |  |  |  |  |  |  |  |  | CCCCCNC(=O)NS(=O)(=O)c1cc([N+](=O)[O-])ccc1Nc1ccc(Cl)cc1
 |  |  |  |  |  |  |  | 42.5% | 48.4% | CCC(C)NC(=O)NS(=O)(=O)c1cc([N+](=O)[O-])ccc1Nc1c(C)cccc1C (stereo unspecified)
53.6% | 49.5% | 319 nM | 1.05 nM | 6.01 | 53.1 nM | 1.35 | 0.78 nM |  |  | Cc1ccc(Nc2ccc([N+](=O)[O-])cc2S(=O)(=O)NC(=O)NC(C)(C)C)cc1
45.3% | 45.3% |  |  |  |  |  |  |  |  | CCCCCNC(=O)NS(=O)(=O)c1cc([N+](=O)[O-])ccc1Nc1ccccc1C
49.3% | 32.9% | 64.5 nM | 1.9 nM | 1.43 | 45 nM | 1.62 | 1.17 nM |  |  | Cc1ccc(Nc2ccc([N+](=O)[O-])cc2S(=O)(=O)NC(=O)NCc2ccccc2)cc1
44.7% | 53.3% | 58.3 nM | 1.26 nM | 1.01 | 57.6 nM | 0.71 | 1.77 nM |  |  | Cc1ccc(Oc2ccc([N+](=O)[O-])cc2S(=O)(=O)NC(=O)NC(C)(C)C)cc1
42.5% | 44.2% | 81.2 nM | 0.71 nM | 1.76 | 46.2 nM | 0.67 | 1.07 nM |  |  | CCCCCCNC(=O)NS(=O)(=O)c1cc([N+](=O)[O-])ccc1NC1CCCCC1
35.8% | 48.5% | 60.4 nM | 1.01 nM | 1.33 | 45.5 nM | 0.23 | 4.43 nM |  |  | CCCCCNC(=O)NS(=O)(=O)c1cc([N+](=O)[O-])ccc1Nc1cccc(C)c1
 |  |  |  |  |  |  |  | 40.4% | 40.7% | CCC(C)NC(=O)NS(=O)(=O)c1cc([N+](=O)[O-])ccc1Nc1ccc(C)cc1 (stereo unspecified)
